Assay results published in ChEMBL document CHEMBL4190389, “Synthesis and activity of di- or trisubstituted N-(phenoxyalkyl)- or N-{2-[2-(phenoxy)ethoxy]ethyl}piperazine derivatives on the central nervous system” (Bioorg Med Chem Lett, 2018).
Calls of active or inactive are those of the source. No cut-off for these calls is given here.

Experiments:
[1] = test system: Mus musculus; experiment: Antidepressant-like activity in ip dosed Albino Swiss CD-1 mouse assessed as decrease in immobility time administered […] prior to test measured for last 4 mins of 6 mins observation by forced swim test (reference value: 153.9 to 201.9 secs); format: functional
[2] = target: 5-hydroxytryptamine receptor 2A (Homo sapiens, UniProt P28223); experiment: Displacement of [3H]-ketanserin from recombinant human 5-HT2A receptor after 60 mins by liquid scintillation counting method
Chain of 5-hydroxytryptamine receptor 2A (P28223 whole entry): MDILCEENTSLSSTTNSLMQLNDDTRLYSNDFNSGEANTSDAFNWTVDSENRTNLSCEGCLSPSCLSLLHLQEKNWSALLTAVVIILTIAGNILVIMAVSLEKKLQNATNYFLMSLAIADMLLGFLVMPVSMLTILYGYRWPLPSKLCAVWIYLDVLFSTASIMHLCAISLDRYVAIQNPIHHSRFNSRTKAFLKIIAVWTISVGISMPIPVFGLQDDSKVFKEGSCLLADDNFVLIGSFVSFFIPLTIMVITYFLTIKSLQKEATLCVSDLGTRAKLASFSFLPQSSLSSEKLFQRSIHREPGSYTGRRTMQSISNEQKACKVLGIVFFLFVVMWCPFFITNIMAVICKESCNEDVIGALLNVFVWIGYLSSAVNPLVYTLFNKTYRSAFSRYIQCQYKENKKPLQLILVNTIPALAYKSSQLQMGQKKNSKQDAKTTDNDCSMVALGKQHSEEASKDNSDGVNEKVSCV

[3] = target: T1, 5-hydroxytryptamine receptor 1A (Homo sapiens, UniProt P08908); experiment: Displacement of [3H]8-OH-DPAT from human 5-HT1A receptor expressed in HEK293 cell membranes after 1 hr
T1 sequence (P08908 whole entry): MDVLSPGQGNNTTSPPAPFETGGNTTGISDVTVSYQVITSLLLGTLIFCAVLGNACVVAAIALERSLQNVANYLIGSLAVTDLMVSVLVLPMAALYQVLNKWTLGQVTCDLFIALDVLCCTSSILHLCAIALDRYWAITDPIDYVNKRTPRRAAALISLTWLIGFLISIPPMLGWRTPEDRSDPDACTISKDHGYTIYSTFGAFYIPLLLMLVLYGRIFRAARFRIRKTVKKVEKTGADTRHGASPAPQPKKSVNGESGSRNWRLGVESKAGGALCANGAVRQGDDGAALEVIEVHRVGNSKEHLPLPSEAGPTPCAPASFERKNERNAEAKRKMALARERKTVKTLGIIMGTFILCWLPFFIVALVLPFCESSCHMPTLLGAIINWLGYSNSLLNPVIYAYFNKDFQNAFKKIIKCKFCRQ

[4] = test system: Mus musculus; experiment: Antidepressant-like activity in Albino Swiss CD-1 mouse assessed as immobility time at 10 mg/kg, ip administered 30 mins prior to test measured for last 4 mins of 6 mins observation by forced swim test (reference value: 153.9 to 201.9 secs); format: functional
[5] = target: 5-hydroxytryptamine receptor 7 (Homo sapiens, UniProt P34969); experiment: Displacement of [3H]LSD from recombinant human 5-HT7 receptor expressed in CHO cell membranes at 10^-5 M after 60 mins by liquid scintillation counting method
Chain of 5-hydroxytryptamine receptor 7 (P34969 whole entry): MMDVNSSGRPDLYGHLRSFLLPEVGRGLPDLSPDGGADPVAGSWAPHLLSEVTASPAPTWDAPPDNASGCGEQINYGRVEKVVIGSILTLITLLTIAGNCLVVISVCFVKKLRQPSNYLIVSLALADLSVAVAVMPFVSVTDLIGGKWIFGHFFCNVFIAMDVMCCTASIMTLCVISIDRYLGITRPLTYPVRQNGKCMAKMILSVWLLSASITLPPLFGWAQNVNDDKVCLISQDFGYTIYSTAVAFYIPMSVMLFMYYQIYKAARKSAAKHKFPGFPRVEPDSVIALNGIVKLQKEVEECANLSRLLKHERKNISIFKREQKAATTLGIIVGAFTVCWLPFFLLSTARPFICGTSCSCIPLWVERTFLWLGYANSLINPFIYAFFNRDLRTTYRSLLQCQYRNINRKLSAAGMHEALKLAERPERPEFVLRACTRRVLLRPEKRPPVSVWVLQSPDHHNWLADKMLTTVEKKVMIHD

[6] = test system: Mus musculus; experiment: Antidepressant-like activity in Albino Swiss CD-1 mouse assessed as immobility time at 20 mg/kg, ip administered 30 mins prior to test measured for last 4 mins of 6 mins observation by forced swim test (reference value: 153.9 to 201.9 secs); format: functional
[7] = target: T1, 5-hydroxytryptamine receptor 1A; experiment: Displacement of [3H]8-OH-DPAT from recombinant human 5-HT1A receptor expressed in HEK293 cell membranes after 60 mins by liquid scintillation counting method
[8] = target: T2, Alpha-1A adrenergic receptor (Homo sapiens) (UniProt P35348); experiment: Displacement of [3H]prazosin from recombinant human alpha1 adrenoceptor expressed in CHO cell membranes at 10^-5 M after 30 mins by liquid scintillation counting method
T2 sequence (whole entry): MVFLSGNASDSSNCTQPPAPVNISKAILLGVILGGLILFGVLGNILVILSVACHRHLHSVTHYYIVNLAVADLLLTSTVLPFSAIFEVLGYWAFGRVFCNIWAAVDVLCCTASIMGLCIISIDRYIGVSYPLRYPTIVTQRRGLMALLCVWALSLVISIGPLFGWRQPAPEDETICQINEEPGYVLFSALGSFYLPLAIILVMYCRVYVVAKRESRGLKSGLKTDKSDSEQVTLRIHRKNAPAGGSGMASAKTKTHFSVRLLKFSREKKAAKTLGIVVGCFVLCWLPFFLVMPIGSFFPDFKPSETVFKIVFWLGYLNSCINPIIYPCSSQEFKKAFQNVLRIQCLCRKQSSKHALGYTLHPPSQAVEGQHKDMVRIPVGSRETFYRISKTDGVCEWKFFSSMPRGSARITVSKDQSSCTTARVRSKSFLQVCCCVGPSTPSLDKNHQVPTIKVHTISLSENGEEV

[9] = test system: Mus musculus; experiment: Anticonvulsant activity in ip dosed Albino Swiss CD-1 mouse assessed as dose required to protect against 50 Hz current-induced seizure; format: functional; settings: Swiss CD-1, ip
[10] = test system: Mus musculus; experiment: Antidepressant-like activity in Albino Swiss CD-1 mouse assessed as immobility time at 5 mg/kg, ip administered 30 mins prior to test measured for last 4 mins of 6 mins observation by forced swim test (reference value: 153.9 to 201.9 secs); format: functional
[11] = test system: Mus musculus; experiment: Toxicity in Albino Swiss CD-1 mouse assessed as effect on locomotory activity at 1.25 to 5 mg/kg, ip administered for 30 mins prior to test measured for 1 min; format: organism-based; settings: in vivo
[12] = target: 5-hydroxytryptamine receptor 6 (Homo sapiens, UniProt P50406); experiment: Displacement of [3H]LSD from recombinant human 5-HT6 receptor expressed in CHO cells cell membranes at 10^-5 M after 60 mins by liquid scintillation counting method
Chain of 5-hydroxytryptamine receptor 6 (P50406 whole entry): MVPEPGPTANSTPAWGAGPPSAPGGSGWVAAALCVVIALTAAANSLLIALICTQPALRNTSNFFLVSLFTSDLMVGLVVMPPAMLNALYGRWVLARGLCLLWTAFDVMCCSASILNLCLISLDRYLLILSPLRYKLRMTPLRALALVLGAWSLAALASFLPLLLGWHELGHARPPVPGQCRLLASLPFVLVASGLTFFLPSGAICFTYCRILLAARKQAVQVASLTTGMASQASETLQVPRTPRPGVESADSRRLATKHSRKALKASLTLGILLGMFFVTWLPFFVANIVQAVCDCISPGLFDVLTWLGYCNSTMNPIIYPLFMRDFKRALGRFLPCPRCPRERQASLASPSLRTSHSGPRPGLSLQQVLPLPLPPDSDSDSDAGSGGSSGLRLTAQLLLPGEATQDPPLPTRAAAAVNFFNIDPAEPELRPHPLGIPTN

[13] = Neurotoxicity in ip dosed Albino Swiss CD-1 mouse assessed as minimum dose required to induce motor impairment treated 30 mins prior to test by rotarod test; format: toxicity, organism-based; settings: in vivo
[14] = test system: Mus musculus; experiment: Toxicity in Albino Swiss CD-1 mouse assessed as death at 100 mg/kg, ip; format: organism-based; settings: in vivo
Outline: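 Deaths counted in mice during maximal electroshock (MES) seizure testing after i.p. dosing, 6 mice per dose (3 or 1 at some top doses); recorded as number dead/number tested alongside protection and rotarod motor impairment (10 rpm); untreated control group included.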

[15] = test system: Mus musculus; experiment: Anxiolytic-like activity in Albino Swiss CD-1 mouse assessed as increase in number of punished crossings at 2.5 mg/kg, ip administered for 30 mins prior to test measured for 1 min by four-plate test; format: functional, organism-based
Outline: (§1)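 Four-plate test in mice, i.p., 30 min before test; vehicle 0.9% NaCl; doses 1.25–10 mg/kg; number of punished crossings counted; mean ± SEM, n = 8–10 mice per group; ANOVA F statistics.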

[16] = Protection index, ratio of TD50 for motor impairment in ip dosed Swiss albino CD-1 mouse to ED50 for protection against 50 Hz current-induced seizures in ip dosed Swiss albino CD-1 mouse; format: toxicity, organism-based, Swiss CD-1; settings: in vivo, read-out: Ratio TD50/ED50
[17] = test system: Mus musculus; experiment: Anxiolytic-like activity in Albino Swiss CD-1 mouse assessed as increase in number of punished crossings at 5 mg/kg, ip administered for 30 mins prior to test measured for 1 min by four-plate test; format: functional, organism-based; outline: as §1

| Ki [2] [nM] | Ki [3] [nM] | SMILES | ED [1] [mg/kg] | Time [4] [s] | inhibition [5] | Time [6] [s] | Ki [7] [nM] | inhibition [8] | ED50 [9] [mg/kg] | Time [10] [s] | Activity [11] | inhibition [12] | TD50 at 0.5 h [13] [mg/kg] | Activity [14] | Activity [15] | selectivity ratio [16] | Activity [17] |
| --- | --- | --- | --- | --- | --- | --- | --- | --- | --- | --- | --- | --- | --- | --- | --- | --- | --- |
| 2830 | < 1 | COc1ccccc1N1CCN(CCCOc2c(C)cc(C)cc2C)CC1.Cl | 5 |  |  |  |  |  |  |  |  |  |  |  |  |  |  |
|  |  | Cc1cc(C)c(OCCN2CCN(CCOCCO)CC2)c(C)c1.Cl.Cl |  | 135.3 | inactive | 128 | 3170 | inactive | 45.4 | 152.5 | Non-Toxic | inactive | 85.3 | Non-Toxic | Active | 1.88 | Active |
